Compounds with a hit are over-represented: about 2.5% of the library has one in this group of screens.
MEKK2 WT-MEK5: modulators of MEK5 binding to wildtype MEKK2, primary screen, biochemical, multiplex bead flow cytometry, Alexa488-MEK5. Mitogen-activated protein kinase kinase kinase 2 (Homo sapiens), Q9Y2U5. Alexa488-MEK5 binding to MEKK2 WT; actives lie on both sides. binding response (% of control), % at 10 µM. hit rate 1.1% among 290,000. AID 1531, 2009; in the data active = binding response below about 67% or above about 130%
ABCB1 inh: ABCB1 efflux pump inhibitors, primary screen, cell-based, multiplex, flow cytometry, ABCG2 counter-screen; ATP-dependent translocase ABCB1 (Homo sapiens), P08183; CCRF-Adr cells, JC-1 efflux; inhibition, % at 6.6 µM; hit rate 0.067% among 190,000; AID 1326, 2008; in the data active = inhibition above about 40%;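 also: higher value means more JC-1 retained so stronger ABCB1 efflux block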
Efflux pump mplx: inhibitors of Candida efflux pumps in yeast, primary screen, S. cerevisiae, Nile Red, multiplex; S. cerevisiae Candida pump triplex; inhibition, % at 10 µM; hit rate 0.44% among 330,000;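 active = plate passing quality check with inhibition over a set limit, or well fluorescence over plate mean plus 4 SD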;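 also: Nile Red retained in pooled yeast measured as flow cytometry median fluorescence; higher means more Nile Red kept so more efflux inhibition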
ABCG2 block: ABCG2 efflux pump inhibitors, primary screen, multiplex with ABCB1, IgMXP3 cells, flow cytometry | Broad substrate specificity ATP-binding cassette transporter ABCG2 (Homo sapiens), Q9UNQ0 | JC-1 efflux | inhibition, % at 6.6 µM | hit rate 0.1% among 190,000 | AID 1325, 2008;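 active = inhibition above 80%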
Target sequence (Q9UNQ0 whole entry, looked up): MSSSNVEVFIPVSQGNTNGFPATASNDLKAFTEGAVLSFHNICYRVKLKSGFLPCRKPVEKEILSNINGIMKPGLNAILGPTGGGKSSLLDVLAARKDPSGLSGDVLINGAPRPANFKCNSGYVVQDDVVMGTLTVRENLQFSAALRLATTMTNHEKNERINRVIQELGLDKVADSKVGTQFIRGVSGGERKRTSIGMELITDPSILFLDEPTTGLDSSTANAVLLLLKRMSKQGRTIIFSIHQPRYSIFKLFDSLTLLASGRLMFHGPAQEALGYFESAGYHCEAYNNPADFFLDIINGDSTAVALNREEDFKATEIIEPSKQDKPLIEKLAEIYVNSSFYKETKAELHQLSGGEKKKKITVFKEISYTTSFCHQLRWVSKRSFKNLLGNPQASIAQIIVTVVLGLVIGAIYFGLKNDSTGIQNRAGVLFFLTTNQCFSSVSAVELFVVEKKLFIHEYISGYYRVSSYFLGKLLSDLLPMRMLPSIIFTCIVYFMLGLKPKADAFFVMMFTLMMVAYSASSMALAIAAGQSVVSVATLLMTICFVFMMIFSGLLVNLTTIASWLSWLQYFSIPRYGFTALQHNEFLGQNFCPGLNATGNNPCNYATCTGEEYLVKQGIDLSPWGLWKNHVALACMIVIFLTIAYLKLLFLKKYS
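Measure – % inhibition of efflux relative to nicardipine and DMSO · Test system – ABCG2 IgMXP3 and barcoded ABCB1 CCRF-Adr cell mix · Control set – nicardipine as high control, DMSO as low control · Compound – one concentration, 6.6 µM final · Signal – flow cytometry of retained JC-1 fluorescence · Timing – 10 min exposure at 25 °C with rotation, no wash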
MEKK3 PB1 HTS: modulators of MEKK3-MEK5 PB1 binding, primary screen, biochemical, wildtype MEKK3, multiplex bead flow cytometry, Alexa488-MEK5. hit rate 1.4% among 290,000. bead-based flow cytometry, Alexa488-MEK5 binding to MEKK3; actives lie on both sides; 0 = blocked by unlabeled MEK5, 100 = vehicle. Mitogen-activated protein kinase kinase kinase 3 (Homo sapiens), Q99759. AID 1529, 2009. binding response (% of control), % at 10 µM;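 active = binding response more than 3 SD above or below the average of its plate-row segment, actives on both sides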;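 also: Alexa488 bead fluorescence after subtracting the streptavidin-only scavenger bead signal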
MEKK2 mut-MEK5: MEK5 binding signal on mutant MEKK2 PB1, primary screen, biochemical, multiplex bead flow cytometry, Alexa488-MEK5; Alexa488-MEK5 binding to MEKK2 mutant; percent response, % at 10 µM; hit rate 0.35% among 290,000; AID 1530, 2009; in the data active = percent response above about 24%, passing the limit was not always enough
MEKK2wt confirm: modulators of MEK5 binding to wildtype MEKK2, confirmation, biochemical, single concentration, multiplex bead flow cytometry; shares compounds with MEKK3 PB1 HTS; Alexa488-MEK5 binding to MEKK2 WT; actives lie on both sides; binding response (% of control), % at 10 µM; hit rate 2.4% among 5,900; AID 1892, 2009; in the data active = binding response below about 16% or above about 210%; inactive = in between
MEKK2mut confirm: mutant MEKK2 PB1-MEK5 binding signal retest – biochemical, single concentration, multiplex bead flow cytometry, confirmation | shares compounds with MEKK3 PB1 HTS | Alexa488-MEK5 binding to MEKK2 mutant | percent response, % at 10 µM | hit rate 2% among 5,900; in the data active = percent response mostly above about 71%, no sharp cut-off; inactive = mostly below about 38%;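 also: higher means compound restores mutant binding toward wildtype level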
MEKK3-MEK5 inh: MEKK3 wild-type PB1 binding to MEK5, inhibitors, confirmation, biochemical, bead multiplex flow cytometry, single concentration, wildtype. binding response (% of control), % at 10 µM. Alexa488-MEK5 binding to MEKK3; active compounds read low. shares compounds with MEKK3 PB1 HTS. AID 1894, 2009. hit rate 1.8% among 5,900;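 active = binding response below 72% of control, or above a set upper limit, though filed actives all read lower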;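 also: lower values mean stronger disruption of MEK5 binding to MEKK3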
A number is an active result; n = inactive; x = no result shown; [ ] = remark or other dose.

SMILES	MEKK2 WT-MEK5	ABCB1 inh	Efflux pump mplx	ABCG2 block	MEKK3 PB1 HTS	MEKK2 mut-MEK5	MEKK2wt confirm	MEKK2mut confirm	MEKK3-MEK5 inh
CC(C)Oc1ccc(C(CCNCc2ccc(O)cc2)c2ccccc2)cc1 (stereo not drawn)	150.0	x	n	x	n	24.0	n	n	n
COc1ccc(CC(=O)N2N=C(C)CC2(O)c2cccnc2)cc1OC (stereo not drawn)	n	n	n	n	128	n	n	n	n
CCN=C1S/C(=C\c2cn(CC)c3ccccc23)C(=O)N1CC	n	n	n	n	n	n	x	x	x
CSc1nc(-c2ccccc2)nn1C(=O)c1ccccc1	x	n	n	n	x	x	x	x	x
CC1CCN(S(=O)(=O)c2ccc3c(c2)c(=O)c(C(=O)NCc2ccco2)cn3C)CC1	n	n	n	n	n	n	x	x	x
O=C(Nc1ccccc1C(=O)N1CCOCC1)C1CCCO1 (stereo not drawn)	-1.0[inhibitor]	n	n	n	1.0[inhibitor]	n	n	n	n
CCOC(=O)c1c(NC(=O)CSc2nc3ccccc3[nH]2)sc2c1CC(C)(C)NC2(C)C	x	x	n	x	x	x	x	x	x
NC(=O)C1CCN(c2nc(-c3ccccc3-c3ccccc3)cs2)CC1	x	x	n	x	x	x	x	x	x
N/C(=N\N=C/c1ccc(F)cc1)N/N=C\c1ccc(F)cc1	159.0	x	n	x	n	31.0	n	n	n
COc1ccc(/C=N/S(=O)(=O)CCc2ccccc2)c(OC)c1	n	n	n	n	69.0[inhibitor]	n	n	n	n
O=C(C[n+]1cc(-c2ccc(Cl)cc2)n2c1CCC2)Nc1nc(-c2ccccc2)cs1	146	x	n	x	n	n	n	n	n
O=C(c1cccs1)N1CCN(c2ncc(Br)cn2)CC1	n	x	n	x	n	n	x	x	x
COc1ccccc1CN1CCCC(CN(CCN(C)C)C(=O)C2CCCC2)C1 (stereo not drawn)	135.0	x	n	x	n	34.0	n	n	n
COc1cc(OC)c2c(-c3ccccc3)cc(=O)oc2c1C(CC(=O)N1CCCC1)c1ccc2c(c1)OCO2 (stereo not drawn)	n	x	x	x	n	n	x	x	x
COc1ccc(Br)cc1S(=O)(=O)NCCc1cccs1	x	x	n	x	x	x	x	x	x
COCCN1C=C2C(=O)C(C)(OC(=O)CCC(=O)OC)C(=O)C(Br)=C2C=C1c1ccc(OC)cc1 (stereo not drawn)	n	x	n	x	n	n	x	x	x
COc1ccc(CNC(=O)CSCc2ccccc2Cl)cc1	n	n	n	n	128	n	n	n	n
CCCCCc1cc(=O)oc2c(C(CCN(CC)CC)c3ccc(N(C)C)cc3)c(OC)cc(OC)c12 (stereo not drawn)	166	x	n	x	n	n	n	n	n
CS(=O)(=O)N(CC(=O)Nc1ccccc1C(=O)N1CCOCC1)c1ccc(Cl)cc1	43[inhibitor]	x	n	x	44[inhibitor]	n	n	n	n
COc1ccc2sc(N(CCCN(C)C)C(=O)c3ccc(S(=O)(=O)N4CCc5ccccc5C4)cc3)nc2c1	x	x	n	x	x	x	x	x	x
O=S(=O)(c1ccc(F)c(F)c1)N1CCN(S(=O)(=O)c2cccs2)CC1	n	x	n	x	n	n	x	x	x
O=C(NCCCN1CCCC1)c1cc2c(Cl)nc3ccccc3c2s1	142	n	n	n	n	n	n	n	n
COc1ccc(OC)c(S(=O)(=O)n2nc(C)cc2C)c1	n	n	n	n	135	n	n	n	n
Cc1ccc2nc(Cl)c(C3CC(c4ccco4)=NN3S(C)(=O)=O)cc2c1 (stereo not drawn)	n	x	n	x	72[inhibitor]	n	n	n	n
CCOC(=O)Cc1csc(NC(=O)Nc2cccc(OC)c2)n1	n	x	n	x	n	n	x	x	x
SMILES	MEKK2 WT-MEK5	ABCB1 inh	Efflux pump mplx	ABCG2 block	MEKK3 PB1 HTS	MEKK2 mut-MEK5	MEKK2wt confirm	MEKK2mut confirm	MEKK3-MEK5 inh
O=C(NNC(=O)c1ccc(S(=O)(=O)N2CCCCC2)cc1)c1ccccc1	n	x	n	x	n	n	x	x	x
CCCCNCC(=O)Nc1sc(C)c(C)c1C(=O)OCC	n	n	n	n	79.0[inhibitor]	n	n	n	n
CCOC(=O)N1CCC(N(CCN(C)C)C(=S)Nc2cccc(C)c2)CC1	n	n	n	n	138.0	n	n	n	n
COc1ccccc1/C=N/NC(=O)CNC(=O)c1ccc(S(=O)(=O)N2CCCC2)cc1	n	n	n	n	n	n	x	x	x
CCc1ccc(OCC(O)CN2CCC(CN3C(=O)c4cccc5cccc(c45)C3=O)CC2)cc1 (stereo not drawn)	148.0	n	n	n	n	n	n	n	n
Cc1ccc(S(=O)(=O)c2c(N)n(-c3ccccc3)c3nc4ccccc4nc23)cc1	n	n	n	n	136	n	n	n	n
COC(=O)c1[nH]nc(C(=O)OC(C)(C)C)c1-c1ccccc1	n	n	n	n	n	n	x	x	x
CCCC(=O)NC(=S)NNC(=O)c1ccc([N+](=O)[O-])cc1	n	n	n	n	133.0	n	n	n	n
N#C/C(=C\c1cc2ccccc2nc1N1CCOCC1)C(=O)Nc1ccc(N2CCOCC2)cc1	n	n	n	n	146.0	n	n	n	n
O=C(COc1ccc(Cl)cc1Cl)NN1C(=O)C2C3C=CC([C@@H]2C1=O)C31CC1 (stereo partly drawn)	n	x	n	x	n	n	x	x	x
O=C(Nc1ccccc1N1CCOCC1)C1CCCO1 (stereo not drawn)	x	x	n	x	x	x	x	x	x
Cc1cccc(C)c1NC(=O)CNC(=O)c1cncc(Br)c1	n	x	n	x	n	n	x	x	x
CCCCCc1cc(=O)oc2c(C(CCN3CCCC(C)C3)c3cc(OC)c(OC)c(OC)c3)c(OC)cc(OC)c12 (stereo not drawn)	163	x	n	x	n	29	n	n	n
Nc1ccc(-c2cnc[nH]2)cc1[N+](=O)[O-]	n	x	n	x	n	n	x	x	x
COc1ccc(-c2noc(CCC(=O)Nc3ccc4c(c3)OCCO4)n2)cc1	n	n	n	n	n	n	x	x	x
COc1ccccc1NC(=O)CSc1nc2n[nH]c(C)c2c(=N)n1-c1ccccc1Cl	140.0	n	n	n	n	n	n	n	n
